ChEMBL document CHEMBL1121580, “Comparison of biological effects of N-alkylated congeners of beta-phenethylamine derived from 2-aminotetralin, 2-aminoindan, and 6-aminobenzocycloheptene” (1980)
Calls of active or inactive are those of the source. No cut-off for these calls is given here.

Assays:
Felis catus = species: Felis catus; assay: Evaluated for inhibition of pressor response during central sciatic nerve stimulation in cat; type: functional
Outline: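 In cats under pentobarbital sodium 30 mg/kg intrathoracic, left femoral arterial pressure was recorded. The central stump of the sectioned right sciatic nerve was stimulated at 4 Hz, 5 ms, supramaximal voltage for 30 s (pressor 30–60 mmHg). Compounds were given iv, followed 1 h, doses stepped by 0.48 log unit; at least six cats. Value is the calculated amount giving 50% pressor inhibition.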

Mus musculus [1] = species: Mus musculus; assay: Evaluated for analgesic activity and increase in reaction time in mouse by hotplate assay; type: functional; set-up: unit not given beside the values
Outline: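 Male Swiss-Webster mice (20–30 g) got 10 mg/kg ip 10 min before a single exposure to a 55 ± 0.5 °C hot plate. End point was jumping or paw licking. Ten mice per drug, plus 10 saline controls each test day; also run after naloxone 5 mg/kg ip pretreatment. Mean latency (s) ± SEM; grouped Student's t test vs control.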

Mus musculus [2] = species: Mus musculus; assay: (§1) Evaluated for drug-induced inhibition of exploratory activity in mouse; type: functional; set-up: concentration or dose not given beside the values
Outline: (§2)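 Male Swiss-Webster mice (20–30 g) were acclimated for several days and tested in groups of three in an activity meter. Dosing was 10 mg/kg ip immediately before cage entry; controls got water on each test day. Counts from the 18 min starting at 6 min were summed as % reduction vs control. Three groups per compound; one-way ANOVA, Scheffé.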

Canis familiaris [3] = species: Canis familiaris; assay: Evaluated for inhibition of pressor response during carotid occlusion in dog; IA = inactive; type: functional, organism-based; conditions: Canis lupus familiaris
Outline: (§3)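 Dogs (8–15 kg) under thiopental sodium 15 mg/kg iv, then barbital sodium 200 mg/kg. Pressor response to bilateral carotid occlusion was monitored at least 1 h per dose. Doses changed by 0.48 log interval once responses returned to control. At least five dogs per compound; value is the calculated amount giving 50% inhibition of the pressor response.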

Rattus norvegicus [4] = species: Rattus norvegicus; assay: Evaluated for induce circling behavior in the rat expressed as rotational behavior (turns/h); type: functional
Outline: (§4)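 Used male Sprague-Dawley rats (200–300 g) with unilateral substantia nigra 6-hydroxydopamine lesions. A single 10 mg/kg sc dose was given to four rats at the start of a 1-h automatic recording. Turns/h were recorded with direction (ipsilateral or contralateral); a mean above 100 counted as substantial circling.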

Canis familiaris [5] = species: Canis familiaris; assay: Evaluated for inhibition of pressor response during carotid occlusion in dog at 0.5; IA = inactive; type: functional, organism-based; conditions: Canis lupus familiaris
Mus musculus [6] = species: Mus musculus; assay: as §1; type: functional; outline: as §2
Canis familiaris [7] = assay: Evaluated for inhibition of pressor response during carotid occlusion in dog at 0.5 mg/kg; IA = inactive; type: functional, organism-based; set-up: dose 0.5 mg/kg; conditions: Canis lupus familiaris
Canis familiaris [8] = species: Canis familiaris; assay: Evaluated for inhibition of pressor response during carotid occlusion in dog; type: functional; conditions: Canis lupus familiaris; outline: as §3
Canis familiaris [9] = species: Canis familiaris; assay: Evaluated for inhibition of pressor response during carotid occlusion in dog.; type: functional; conditions: Canis lupus familiaris; outline: as §3
Rattus norvegicus [10] = species: Rattus norvegicus; assay: Evaluated for induce circling behavior in the rat expressed as rotational behavior (turns/h); IA = inactive; type: functional, organism-based; outline: as §4

| SMILES | Activity (Mus musculus [1]) | Reduction (Mus musculus [2]) [%] | Activity (Rattus norvegicus [4]) [turns hr-1] | also measured |
| --- | --- | --- | --- | --- |
| CN(C)C1CCc2ccccc2C1.Cl (configuration not stated) | 24.2 | 88.1 | 53 | ED50 (Felis catus): 0.16 µmol/kg; ED50 (Canis familiaris [3]): inactive |
| CN(C)C1Cc2ccccc2C1.Cl | – | – | 23 | – |
| CN(C)C1CCCc2ccccc2C1 (configuration not stated) | – | – | – | ED50 (Canis familiaris [5]): inactive |
| CCCCNC1CCc2ccccc2C1.Cl (configuration not stated) | 17.6 | – | 7 | Reduction (Mus musculus [6]): 20.7% |
| CCN(CC)C1CCc2ccccc2C1.Cl (configuration not stated) | 33.5 | 73.4 | 501 | ED50 (Felis catus): 0.35 µmol/kg |
| CC(C)NC1CCc2ccccc2C1.Cl (configuration not stated) | 27 | – | – | – |
| CC(C)NC1CCCc2ccccc2C1 (configuration not stated) | – | – | – | ED50 (Canis familiaris [7]): inactive |
| CCN(CC)C1Cc2ccccc2C1.Cl | 33.9 | 50.6 | 304 | ED50 (Felis catus): 1.14 µmol/kg |
| Cl.NC1CCc2ccccc2C1 (configuration not stated) | 25.6 | 55.1 | 104 | – |
| CC(C)NC1Cc2ccccc2C1.Cl | 17.8 | 2.8 | 25 | – |
| CCCN(CCC)C1CCc2ccccc2C1.Cl (configuration not stated) | 29.2 | 76.5 | 734 | ED50 (Felis catus): 0.09 µmol/kg; ED50 (Canis familiaris [8]): 0.22 µmol/kg |
| CCNC1CCc2ccccc2C1.Cl (configuration not stated) | 29.6 | 76.4 | 508 | ED50 (Felis catus): 2.3 µmol/kg; ED50 (Canis familiaris [9]): 0.52 µmol/kg |
| CNC1Cc2ccccc2C1.Cl | 28.6 | 80.3 | 6 | – |
| CCCCN(CCCC)C1Cc2ccccc2C1.Cl | 11.7 | 8.4 | 2 | – |
| CCCN(CCC)C1Cc2ccccc2C1.Cl | 22 | 64 | 289 | ED50 (Felis catus): 0.25 µmol/kg |
| CCNC1Cc2ccccc2C1.Cl | 22.1 | 73.6 | 17 | – |
| CC(C)N(C)C1Cc2ccccc2C1.Cl | 29.4 | 64 | 15 | – |
| CCCNC1Cc2ccccc2C1.Cl | 15 | 21.9 | 6 | – |
| Cl.NC1Cc2ccccc2C1 | 35.8 | 76 | 27 | – |
| CCCN(CCC)C1CCCc2ccccc2C1 (configuration not stated) | – | – | – | Activity (Rattus norvegicus [10]): inactive |
| CNC1CCc2ccccc2C1.Cl (configuration not stated) | 16 | – | 263 | Reduction (Mus musculus [6]): 70.2% |
| CC(C)N(C)C1CCc2ccccc2C1.Cl (configuration not stated) | 20.6 | 79.7 | 16 | – |
| NC1CCCc2ccccc2C1 (configuration not stated) | – | – | – | Activity (Rattus norvegicus [10]): inactive |
| CCCCNC1Cc2ccccc2C1.Cl | 17.7 | 7.1 | 3 | – |
| Br.CCCCN(CCCC)C1CCc2ccccc2C1 (configuration not stated) | 12 | 0.8 | 4 | – |
| CCCNC1CCc2ccccc2C1.Cl (configuration not stated) | 18.9 | 79 | 804 | ED50 (Felis catus): 0.9 µmol/kg; ED50 (Canis familiaris [8]): 3.38 µmol/kg |
